High-throughput results (PubChem BioAssay)
Compounds with a hit are over-represented: about 2% of the library has one in this group of screens.
sPLA2-III inh: Inhibits HGIII-sPLA2 liposome hydrolysis, primary screen; inhibition, % at 12.2 µM; Q9NZ20; 370,000 tested, 0.56% active; QFRET BODIPY PC-A2 liposome hydrolysis, fluorescence; AID 743126;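 active = inhibition above mean plus 3 SD of compounds lying within the high and low control bounds, cut at about 19% in these data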
Xi reactivation: activators of X-chromosome reactivation in mouse fibroblasts. activation, % at 7.58 µM. 360,000 tested, 0.055% active. XiGFP mouse fibroblasts, % GFP-positive cells imaging, 3 d; cells co-treated with 5-aza-dC sensitizer; scaled so ellipticine positive control = 100%;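 active = mean normalized replicate activation at least 10% and every replicate at or above 10%; inconclusive = only one of the two criteria met; inactive = mean below 10% and not all replicates reach 10%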
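Assay system: SV40-immortalized XiGFP fibroblast cells, line 68-5-11; buffer or medium: DMEM plus 5-aza-dC sensitizer; compound: one concentration, pinned; timing: compounds 3 days, fix/stain 15 min at room temperature; benchmarks: positive control ellipticine, 6 µM final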
SR-BI DiI inh: mouse SR-BI HDL lipid transfer inhibition; inhibition, % at 12.5 µM; 320,000 tested, 0.96% active; AID 488896; ldlA[mSR-BI] CHO cells, DiI-HDL uptake fluorescence, 3 h;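 active = mean replicate inhibition of at least 70% and a set share of replicates each scoring 70 or more; inconclusive = meets just one of the two criteria; inactive = fails both criteria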
NSD2 HMT inh: blocks human histone methyltransferase NSD2; O96028; NSD2 peptide methylation, AlphaScreen, 120 min; inhibition, % at 12.5 µM; 310,000 tested, 0.54% active; AID 743445; in the data active = inhibition above about 50%
Target sequence (O96028 whole entry, looked up): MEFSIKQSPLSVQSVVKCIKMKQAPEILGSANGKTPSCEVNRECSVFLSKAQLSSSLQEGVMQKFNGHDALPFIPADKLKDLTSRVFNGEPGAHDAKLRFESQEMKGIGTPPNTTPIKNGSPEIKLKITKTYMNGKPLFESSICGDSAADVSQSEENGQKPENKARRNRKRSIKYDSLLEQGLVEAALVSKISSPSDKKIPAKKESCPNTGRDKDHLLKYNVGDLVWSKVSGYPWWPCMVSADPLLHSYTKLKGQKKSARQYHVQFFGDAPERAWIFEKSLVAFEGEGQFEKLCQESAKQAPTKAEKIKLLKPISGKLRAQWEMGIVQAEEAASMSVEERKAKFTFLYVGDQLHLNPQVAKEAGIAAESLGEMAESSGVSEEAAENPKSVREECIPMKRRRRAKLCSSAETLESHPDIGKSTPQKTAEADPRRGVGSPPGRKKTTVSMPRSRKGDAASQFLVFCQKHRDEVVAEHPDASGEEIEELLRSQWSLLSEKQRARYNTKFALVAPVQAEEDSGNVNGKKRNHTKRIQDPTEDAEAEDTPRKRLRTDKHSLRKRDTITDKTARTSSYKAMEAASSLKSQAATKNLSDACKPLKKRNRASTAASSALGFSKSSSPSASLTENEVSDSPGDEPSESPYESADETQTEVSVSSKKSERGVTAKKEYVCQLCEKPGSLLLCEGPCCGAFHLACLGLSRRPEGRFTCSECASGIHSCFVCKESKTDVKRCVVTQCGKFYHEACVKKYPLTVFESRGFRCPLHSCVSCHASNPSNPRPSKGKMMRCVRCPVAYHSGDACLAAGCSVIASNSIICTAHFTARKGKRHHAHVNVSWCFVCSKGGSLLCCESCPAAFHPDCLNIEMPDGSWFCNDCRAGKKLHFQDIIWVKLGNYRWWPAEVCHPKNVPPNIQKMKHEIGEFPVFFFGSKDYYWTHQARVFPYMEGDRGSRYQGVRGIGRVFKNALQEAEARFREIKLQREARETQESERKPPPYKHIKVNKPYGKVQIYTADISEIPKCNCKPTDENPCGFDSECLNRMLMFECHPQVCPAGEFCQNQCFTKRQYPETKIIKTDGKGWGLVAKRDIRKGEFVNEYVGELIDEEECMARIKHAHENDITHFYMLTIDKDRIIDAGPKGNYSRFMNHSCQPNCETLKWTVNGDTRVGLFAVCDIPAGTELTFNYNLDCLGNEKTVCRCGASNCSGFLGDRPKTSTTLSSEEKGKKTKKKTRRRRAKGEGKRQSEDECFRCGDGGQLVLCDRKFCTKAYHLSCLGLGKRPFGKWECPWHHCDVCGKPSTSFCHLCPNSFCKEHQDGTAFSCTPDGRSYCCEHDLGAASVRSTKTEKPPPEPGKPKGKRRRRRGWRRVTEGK
ARNT-TACC3 inh: disruptors of human ARNT/TACC3 interaction. Q9Y6A5. AlphaScreen His-ARNT PAS-B/GST-TACC3 binding, luminescence; TACC3 fragment carries E629A point mutation. inhibition, % at 9.99 µM. 390,000 tested, 0.66% active. AID 623870;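 active = mean inhibition of replicates at least 50% and at least half of replicates each reaching 50%; inconclusive = half or more replicates reach 50% but mean below 50%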
SR-BI uptake up: SR-BI HDL lipid transfer activation | CHO ldlA[mSR-BI] cells, DiI-HDL uptake fluorescence, 3 h; 100 = double the neutral-control signal | activation, % at 12.5 µM | 320,000 tested, 0.096% active | AID 504775;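 active = mean replicate activation of at least 60% and every replicate at or above 60%; inconclusive = mean or all-replicate condition met, but not both; inactive = mean below 60% and not all replicates reaching 60%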
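material = CHO ldlA[mSR-BI] cells | medium = Ham's F12 with 0.5% BSA, HEPES 25 mM, pH 7.4 | reagent = fluorescent DiI-HDL, 10 µg/mL final | compound dosing = single-point compound dose | incubation = 3 h, 37 °C | measured by = bottom-read fluorescence, 550/595 nm | measure = HDL uptake via cellular fluorescence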
Hits are given with their value; . = inactive; ? = inconclusive; / = not tested or not shown.

SMILES	sPLA2-III inh	Xi reactivation	SR-BI DiI inh	NSD2 HMT inh	ARNT-TACC3 inh	SR-BI uptake up
COc1ccccc1C(=O)N(Cc1ccccn1)CC1CCCO1 (centres undefined)	.	/	/	.	/	/
CCOC(=O)c1csc(NC(=O)c2cc(OC)c(OC)c(OC)c2)n1	.	/	77	.	.	.
Cc1cc(Oc2ccc(=O)n(C)n2)nc(Oc2ccc(=O)n(C)n2)n1	.	/	.	.	.	82
NC(=O)c1c(NC(=O)c2ccncc2)sc2c1CCCC2	.	.	.	.	.	.
Cc1ccc(-c2nc(N)sc2-c2ccc(C)cc2)cc1	.	.	73	.	.	.
Brc1ccc(-c2ccc(CNCc3ccccn3)o2)cc1	.	.	.	.	.	.
CN1C2CCC1CC(NS(=O)(=O)c1cccc(C(F)(F)F)c1)C2 (centres undefined)	.	.	.	.	.	.
COCCN=c1scc(-c2cccs2)n1/N=C(\C)c1ccco1	.	.	.	.	46	.
c1ccc(Nc2nc(-c3ccncc3)nc3ccccc23)cc1	.	.	.	.	.	.
CCCNc1ncc2c(=O)[nH][nH]c(=O)c2n1	.	.	.	.	81	.
CCOC(=O)c1[nH]cnc1N=Nc1c(O)ccc2ccccc12	.	.	80	.	.	.
Cc1nc(NCCc2ccccc2F)c(C#N)c(C)c1[N+](=O)[O-]	.	/	74	.	.	.
Cc1ccnc(NC(c2ccccc2)c2ccc3cccnc3c2O)c1 (centres undefined)	.	.	.	.	.	.
C[C@H]1CN([C@@H](C)CO)C(=O)Cc2cc(NC(=O)Nc3ccc4c(c3)OCO4)ccc2O[C@H]1CN(C)S(=O)(=O)c1ccc(F)cc1	/	.	/	/	/	/
COc1cc(/C=C/C(=O)N2CCN(CC(O)COc3ccccc3)CC2)cc(OC)c1OC (centres undefined)	.	/	79	.	.	.
O=C(N/N=C/c1cc(Br)ccc1O)c1ccncc1	.	.	120	.	61	.
Cc1ccccc1C(=O)NC1CCN(CC(=O)Nc2ccccc2Cl)CC1	.	.	.	.	.	.
CCOc1ccc(OCC(=O)Nc2ccc(N3CCCCC3)cc2)cc1	.	.	.	.	.	.
COc1ccc(S(=O)(=O)N(C)C[C@H]2Oc3ccc(NC(=O)NC(C)C)cc3C(=O)N([C@@H](C)CO)C[C@@H]2C)cc1	/	.	/	/	/	/
Cc1sc(NC(=O)/C=C/C(=O)O)c(C(N)=O)c1-c1ccc(C(C)(C)C)cc1	.	.	.	.	.	.
COC(=O)c1cccc(NC(=O)C2COc3ccccc3O2)c1C (centres undefined)	.	/	.	.	.	.
COc1cc(-c2cc(-c3ccc(O)cc3)nc(N)c2C#N)ccc1O	.	.	84	.	.	.
COc1cccc(-c2nc(NC(C)(C)C)c3ccccc3n2)c1O	.	/	84	.	.	.
Cc1ccc(NC(=O)c2sc3ncn(CC(=O)N4CCN(c5ccccn5)CC4)c(=O)c3c2C)cc1Cl	.	.	.	.	.	.
Nc1nc(CN2CCCCCC2)nc(Nc2ccccc2)n1	.	/	.	.	52	.
SMILES	sPLA2-III inh	Xi reactivation	SR-BI DiI inh	NSD2 HMT inh	ARNT-TACC3 inh	SR-BI uptake up
CCOC(=O)Nc1sc(C)nc1-c1ccccc1	.	/	.	.	.	.
Cc1ccc(-c2c(C(=O)N/N=C/c3ccc4c(c3)OCO4)nnn2-c2nonc2N)cc1	.	.	76	.	.	.
COc1ccccc1-n1c2nc3ccccc3nc2c2c(=O)n(-c3cc(C)cc(C)c3)cnc21	.	.	79	.	/	.
COc1ccc(-n2nc(C(=O)NCC(=O)Nc3cc(OC)ccc3OC)c3ccccc3c2=O)cc1	.	.	/	.	.	/
CC(C)(C)OC(=O)N1CCC[C@H]1C(=O)N/N=C/c1cccc2cccnc12	.	.	.	.	91	.
CCCn1nnc(NC(=S)NC(=O)/C=C/c2ccc(Cl)cc2)n1	.	.	.	.	.	364
COc1ccc(-c2nc(-c3cccs3)c(-c3cccs3)[nH]2)cc1O	.	/	.	.	.	.
O=C(NNc1nc2cc3c(cc2s1)OCO3)c1ccccc1	.	.	.	/	.	.
Oc1cc(NCCc2cccnc2)cc2cccnc12	.	.	.	/	73	.
CCOC(=O)C1CCCN(Cc2nc(N)nc(Nc3ccccc3)n2)C1 (centres undefined)	.	/	.	.	48	.
C/C(=N\N1C(=O)c2ccccc2NC1c1ccco1)c1ccccc1O (centres undefined)	.	.	.	.	.	86
CC(=O)N(C1=C(N)C(=O)c2ccccc2C1=O)C(C)C	.	.	.	81	.	.
CC(C)Nc1nc(NC(C)C)nc(N(C)N)n1	.	/	.	.	59	.
CCOc1ccccc1NC(=O)c1sc2ncn(CC(=O)N3CCOCC3)c(=O)c2c1C	.	/	71	.	.	.
Clc1cccc(-c2ccc(CNCc3ccccn3)o2)c1	.	.	.	.	74	.
COc1ccc(OCCn2cc(C=O)c3ccccc32)cc1	.	.	.	.	.	.
CC(=O)c1c(O)cc(C)n(Nc2nc(C)cc(C)n2)c1=O	.	/	.	.	73	.
CN=c1scc(-c2cccs2)n1/N=C/c1ccc(O)c(O)c1O	.	.	.	.	60	.
Cc1ccc(C(=O)N2CCN(c3ccc(NC(=O)c4cccnc4)cc3)CC2)cc1	.	/	.	.	/	.
CCOC(=O)c1c(C)c(C)n2c1NC(=O)C2	.	.	/	.	/	/
CCN(CC)S(=O)(=O)c1cccc(C(=O)N/N=C/c2ccccc2OCC(=O)O)c1	.	.	.	.	.	.
C[C@H]1CN([C@@H](C)CO)C(=O)c2cc(-c3cccc(F)c3)cnc2O[C@@H]1CN(C)C(=O)C1CC1	/	.	/	/	/	/
CC(CN1CCN(C)CC1)OC(=O)c1cccc(Cl)c1 (centres undefined)	.	.	.	.	.	.
Cc1ccc(NC(=O)c2ccc3c(=O)n4c(nc3c2)CCC4)cc1F	.	.	.	.	.	.
O=C(O)CCC(=O)Nc1ccc(-c2csc(Nc3cccc4ccccc34)n2)cc1	.	.	.	.	8.8	.
COC(C[C@H](O)C[C@H](O)[C@@H](C)OCc1ccccc1)OC	.	.	.	/	.	.
